The values below come from ChEMBL document CHEMBL1138784, “Rational design, synthesis, and biological evaluation of bis(pyrimido[5,6,1-de]acridines) and bis(pyrazolo[3,4,5-kl]acridine-5-carboxamides) as new anticancer agents” (J Med Chem, 2004).

SMILES strings stand for the structures. Where only a bound is given, the exact number is not on record here.

Test [1] relates to HT-29. Briefly: Cytotoxicity is determined as the concentration required to inhibit the growth of human colon adenocarcinoma (HT-29) cell line. In kind it is functional, cell-based.
Test [2] relates to Nucleic Acid. The experiment in a line: Binding site preference is determined as the ratio of Poly (dA-dT)2 to Poly (dG-dC)2. In kind it is nucleic-acid assay. The method, boiled down: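 Ethidium displacement fluorometry at pH 7.0 (10 mM Na2HPO4, 10 mM NaH2PO4, 1 mM EDTA) with 1.26 μM ethidium bromide and 1 μM [poly(dA-dT)]2 or [poly(dG-dC)]2, 20 °C. Ex 546 nm, em 595 nm, drug added serially from a DMSO stock. Preference taken from the [AT]/[GC] ratio of C50 values, counted significant only below 0.7 or above 1.3.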

The test system of test [3] is Nucleic Acid. The experiment in a line: Binding site preference is determined as the ratio of AT to GC.
Test [4] has as its system PC-3. Briefly: Cytotoxicity against human PC3 cancer cell line was determined after 144 hr. In kind it is functional, cell-based. The note with it: PC-3, 144 h. The method, boiled down:
(§1)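 MTT colorimetric assay. Cells seeded by growth characteristics and preincubated 24 h, then exposed to drug for 1 h or 144 h at 37 °C, 5% CO2. H460M, MKN45 and PC-3 were grown in RPMI 1640 with 10% FCS. HCT116 was grown in D-MEM with 10% FBS and 2 mM glutamine.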

A short description of test [5]: Cytotoxicity against human H460M cancer cell line was determined after 144 hr. In kind it is functional, cell-based. Conditions: Cancer cell lines. The method, boiled down:
as §1

The nature of test [6]: Cytotoxicity against human HCT116 cancer cell line was determined after 1 hr. It counts as cell-based. Conditions: HCT-116, 1 h. The method, boiled down: as §1
Test [7] deals with HCT-116. The experiment in a line: Cytotoxicity against human HCT116 cancer cell line was determined after 144 hr. In kind it is functional, cell-based. The note with it: HCT-116, 144 h. The method, boiled down: as §1
Test [8] can be described thus: Cytotoxicity against human MKN45 cancer cell line was determined after 1 hr. Conditions: Cancer cell lines. In kind it is cell-based. The method, boiled down: as §1
Test [9] has as its system LoVo. The experiment in a line: Cytotoxicity against human LoVo cancer cell line was determined after 144 hr. In kind it is functional, cell-based. The method, boiled down:
(§2)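 MTT assay on doxorubicin-sensitive LoVo and resistant LoVo/Dx cells, 24 h preincubation, then 1 h or 144 h drug exposure at 37 °C, 5% CO2. IC50 in nM. Resistance index is IC50 on LoVo/Dx divided by IC50 on LoVo.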

A short description of test [10]: Cytotoxicity against human H460M cancer cell line was determined after 1 hr. In kind it is cell-based. The note with it: Cancer cell lines. The method, boiled down:
as §1

Test [11] is described as follows: Cytotoxicity against human PC3 cancer cell line was determined after 1 hr. It counts as cell-based. Conditions: Cancer cell lines. The method, boiled down: as §1
The subject of test [12] is MKN-45. The experiment in a line: Cytotoxicity against human MKN45 cancer cell line was determined after 144 hr. It counts as functional, cell-based. Conditions: MKN-45, 144 h. The method, boiled down:
as §1

Test [13] is described as follows: Cytotoxicity against human LoVo cancer cell line was determined after 1 hr. It counts as cell-based. The method, boiled down:
as §2

The molecule `CN(C)CCN1Nc2c3ccccc3nc3c(C(=O)NCCN(C)CCNC(=O)c4ccc5c6c(c7ccccc7nc46)NN5CCN(C)C)ccc1c23` came in with an IC50 in test [1] of 360 nM. In addition, the Binding site preference in test [2] turned out to be 4.3.
For `CN(C)CCn1c(=O)c2ccc(NCCCCCCCCNc3ccc4c(=O)n(CCN(C)C)c(=O)n5c6ccccc6c(=O)c3c45)c3c(=O)c4ccccc4n(c1=O)c23` the same measures were 360 nM and 41.
For `CN(C)CCn1c(=O)c2ccc(NCCCCCCCCCCCCNc3ccc4c(=O)n(CCN(C)C)c(=O)n5c6ccccc6c(=O)c3c45)c3c(=O)c4ccccc4n(c1=O)c23` the same measures were 3500 nM and 12.
Turning to `COc1cc2c(=O)c3c(NCCN(C)C)ccc4c(=O)n(CCN(C)C)c(=O)n(c2cc1OC)c43`, the Binding site preference in test [3] was 0.12.
Turning to `COc1ccc2nc3c(C(=O)NCCCN(C)CCCNC(=O)c4ccc(NCCN(C)C)c5c(O)c6cc(OC)ccc6nc45)ccc(NCCN(C)C)c3c(O)c2c1`, in test [1], it took 2 nM to reach half-maximal inhibition (IC50). Also, the Binding site preference in test [2] stood at 2.5.
Regarding `CN(C)CCNc1ccc2c(=O)n(CCN(C)C)c(=O)n3c4ccccc4c(=O)c1c23`, the Binding site preference in test [3] was found to be 0.57.
On the same count and under the same terms, then `COc1ccc2c(c1)c(=O)c1c(NCCN(C)C)ccc3c(=O)n(CCN(C)C)c(=O)n2c31`, with 0.22.
As to `CN(C)CCNc1ccc(C(=O)NCCCN(C)CCCNC(=O)c2ccc(NCCN(C)C)c3c(=O)c4ccccc4[nH]c23)c2[nH]c3ccccc3c(=O)c12`, in test [1], the IC50 came out at 57 nM. Also, in [2], the Binding site preference was 10.
For `CN(C)CCNc1ccc(C(=O)NCCCN(C)CCCNC(=O)c2ccc(NCCN(C)C)c3c(O)c4cc(O)ccc4nc23)c2nc3ccc(O)cc3c(O)c12` the same measures were 800 nM and 1.6.
In the case of `CN(C)CCNC(=O)c1ccc(NCCCN(C)CCCNc2ccc(C(=O)NCCN(C)C)c3nc4ccccc4c(O)c23)c2c(O)c3ccccc3nc12`, the IC50 in test [1] amounted to 0.43 nM.
Consider `CN(C)CCNC(=O)c1ccc2c3c(c4cc(O)ccc4nc13)NN2CCN(C)C`, for which the Binding site preference in [2] was 5.1.
With `CN(C)CCn1c(=O)c2ccc(NCCCNc3ccc4c(=O)n(CCN(C)C)c(=O)n5c6ccccc6c(=O)c3c45)c3c(=O)c4ccccc4n(c1=O)c23`, in test [1], the 50% inhibitory concentration (IC50) worked out at 390 nM. In addition, the Binding site preference in [2] is 8.9.
In [1], `CN(C)CCNC(=O)c1ccc(NCCCN(C)CCCNc2ccc(C(=O)NCCN(C)C)c3nc4ccc(O)cc4c(O)c23)c2c(O)c3cc(O)ccc3nc12` registered an IC50 of 6900 nM. In [2], the Binding site preference is 1.8.
`CN(C)CCNC(=O)c1ccc(NCCCN(C)CCCNc2ccc(C(=O)NCCN(C)C)c3nc4ccc([N+](=O)[O-])cc4c(O)c23)c2c(O)c3cc([N+](=O)[O-])ccc3nc12`: the IC50 in test [1] is < 0.1 nM.
In test [1], `CN(C)CCn1c(=O)c2ccc(NCCN(C)CCNc3ccc4c(=O)n(CCN(C)C)c(=O)n5c6ccc(O)cc6c(=O)c3c45)c3c(=O)c4cc(O)ccc4n(c1=O)c23` returned an IC50 of 390 nM. The Binding site preference in test [2] was 9.1.
On to `COc1cc2c(=O)c3c(NCCCN(C)CCCNc4ccc5c(=O)n(CCN(C)C)c(=O)n6c7cc(OC)c(OC)cc7c(=O)c4c56)ccc4c(=O)n(CCN(C)C)c(=O)n(c2cc1OC)c43`, for which, in test [1], the IC50 turned out to be 250 nM. Besides, the Binding site preference in test [2] was found to be 4.6.
As for `COc1ccc2c(c1)-c1nn(CCN(C)C)c3ccc(C(=O)NCCN(C)C)c(c13)N2`, the Binding site preference in test [2] was 1.6.
With `CN(C)CCNc1ccc2c(=O)n(CCN(C)C)c(=O)n3c4ccc([N+](=O)[O-])cc4c(=O)c1c23`, in test [3], the Binding site preference was 0.12.
The molecule `COc1ccc2nc3c(C(=O)NCCN(C)C)ccc(NCCCN(C)CCCNc4ccc(C(=O)NCCN(C)C)c5nc6ccc(OC)cc6c(O)c45)c3c(O)c2c1` showed an IC50 in [1] of 39 nM. Also, the Binding site preference in test [2] is 1.9.
For `CN(C)CCN1Nc2c3cc(O)ccc3nc3c(C(=O)NCCN(C)CCNC(=O)c4ccc5c6c(c7cc(O)ccc7nc46)NN5CCN(C)C)ccc1c23` the same measures were > 10000 nM and 2.8.
Turning to `O=C1c2c(O)ccc(O)c2C(=O)c2c(NCCNCCO)ccc(NCCNCCO)c21` [MITOXANTRONE], the IC50 in test [4] was found to be 7 nM; in test [5] it was 0.75 nM; in test [6], 110 nM; in test [7], 5.8 nM; in [8], 6.8 nM; in test [9], 3.3 nM. Moreover, the IC50 came to 0.85 nM in test [10], 75 nM in [11], 12 nM in test [12] and 12 nM in test [13].
`COc1ccc2c(c1)c(=O)c1c(NCCN(C)CCNc3ccc4c(=O)n(CCN(C)C)c(=O)n5c6ccc(OC)cc6c(=O)c3c45)ccc3c(=O)n(CCN(C)C)c(=O)n2c31` had an IC50 in [1] of 720 nM. This lies in the sub-micromolar range.
For the molecule `COc1ccc2c(c1)-c1nn(CCN(C)C)c3ccc(C(=O)NCCN(C)CCNC(=O)c4ccc5c6c(c7cc(OC)ccc7nc46)NN5CCN(C)C)c(c13)N2`, 150 nM corresponded to half-maximal inhibition in [1] (IC50). The Binding site preference in [2] came to 2.8.
The corresponding values for `CN(C)CCN1Nc2c3cc(O)ccc3nc3c(C(=O)NCCCN(C)CCCNC(=O)c4ccc5c6c(c7cc(O)ccc7nc46)NN5CCN(C)C)ccc1c23` are 780 nM and 1.3.
As for `CN(C)CCNc1ccc2c(=O)n(CCN(C)C)c(=O)n3c4ccc(O)cc4c(=O)c1c23`, the Binding site preference in test [3] stood at 0.25.
`CN(C)CCn1c(=O)c2ccc(NCCN(C)CCN(C)CCNc3ccc4c(=O)n(CCN(C)C)c(=O)n5c6ccccc6c(=O)c3c45)c3c(=O)c4ccccc4n(c1=O)c23` displayed an IC50 in [1] of 390 nM. In addition, the Binding site preference in test [2] is 84.
The corresponding values for `CN(C)CCn1c(=O)c2ccc(NCCN(C)CCNc3ccc4c(=O)n(CCN(C)C)c(=O)n5c6ccccc6c(=O)c3c45)c3c(=O)c4ccccc4n(c1=O)c23` are 110 nM and 4.3.
For `CN(C)CCn1c(=O)c2ccc(NCCCCCCNc3ccc4c(=O)n(CCN(C)C)c(=O)n5c6ccccc6c(=O)c3c45)c3c(=O)c4ccccc4n(c1=O)c23` the same measures were 43 nM and 30.
As to `CN(C)CCNC(=O)c1ccc2c3c(c4ccccc4nc13)NN2CCN(C)C`, in test [2], the Binding site preference is 3.4.

What is called IC50 is the point on the concentration scale where inhibition reaches its midpoint. Read a high IC50 as a need for much substance.
